Active and inactive are the calls of the source. No cut-off for these calls is given here.
Columns and labels:
[1] = biological target: T1, Kappa-type opioid receptor (Homo sapiens, UniProt P41145); test: Displacement of [3H]diprenorphine from human kappa opioid receptor expressed in CHO cell membrane by liquid scintillation and luminescence counter
[2] = biological target: T1, Kappa-type opioid receptor; test: Agonist activity at human kappa opioid receptor expressed in CHO cell membrane assessed as stimulation of [35S]GTPgammaS binding relative to U69593; format: functional, cell membranes
How it was run: (§1)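 Membranes from CHOκ (human KOR, grown in DMEM-F12) or C6μ (rat MOR, DMEM) cells, 20 μg, incubated 60 min at 25 °C in 20 mM Tris-HCl pH 7.4, 5 mM MgCl2, 100 mM NaCl, 2.2 mM fresh DTT, 30 μM GDP, 0.1 nM [35S]GTPγS with compound; filtered on GF/C, scintillation counting; efficacy versus U69593 (KOR) or DAMGO (MOR); mean ± SEM of three experiments.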

[3] = biological target: Mu-type opioid receptor (Rattus norvegicus) (UniProt P33535); test: Agonist activity at rat mu opioid receptor expressed in rat C6 cell membrane assessed as stimulation of [35S]GTPgammaS binding relative to DAMGO; format: functional, cell membranes; how it was run: as §1
Chain of Mu-type opioid receptor (Rattus norvegicus) (P33535 whole entry): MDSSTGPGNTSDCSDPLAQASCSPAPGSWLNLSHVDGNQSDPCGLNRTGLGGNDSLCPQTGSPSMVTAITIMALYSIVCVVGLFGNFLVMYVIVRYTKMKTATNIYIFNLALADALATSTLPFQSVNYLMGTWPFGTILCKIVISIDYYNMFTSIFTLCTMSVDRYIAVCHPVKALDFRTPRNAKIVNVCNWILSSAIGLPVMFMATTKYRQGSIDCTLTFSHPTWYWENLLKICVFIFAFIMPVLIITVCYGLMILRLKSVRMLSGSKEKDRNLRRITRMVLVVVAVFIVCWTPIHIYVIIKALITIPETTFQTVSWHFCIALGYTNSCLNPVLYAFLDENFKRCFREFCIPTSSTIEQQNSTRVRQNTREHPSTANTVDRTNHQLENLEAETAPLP

[4] = biological target: T1, Kappa-type opioid receptor; test: Agonist activity at human kappa opioid receptor expressed in CHO cell membrane assessed as stimulation of [35S]GTPgammaS binding; format: functional, cell membranes; how it was run: as §1
[5] = biological target: T2, Mu-type opioid receptor (Rattus norvegicus, UniProt P33535); test: Agonist activity at rat mu opioid receptor expressed in rat C6 cell membrane assessed as stimulation of [35S]GTPgammaS binding; format: functional, cell membranes; how it was run: as §1
T2 sequence (P33535 whole entry): as above

[6] = biological target: T2, Mu-type opioid receptor; test: Displacement of [3H]diprenorphine from rat mu opioid receptor expressed in rat C6 cell membrane by liquid scintillation and luminescence counter
[7] = biological target: Mu-type opioid receptor (Rattus norvegicus) (UniProt P33535); test: Antagonist activity at rat mu opioid receptor expressed in rat C6 cell membrane assessed as DAMGO-stimulated of [35S]GTPgammaS binding; format: functional, cell membranes
How it was run: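 C6 glioma membranes with stably expressed rat MOR; antagonism of DAMGO-stimulated [35S]GTPγS binding reported as Ke; incubation 60 min, 25 °C, in Tris-HCl pH 7.4 with MgCl2, NaCl, DTT, 30 μM GDP, 0.1 nM [35S]GTPγS; filtration and scintillation read-out.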

T1 sequence (P41145 whole entry): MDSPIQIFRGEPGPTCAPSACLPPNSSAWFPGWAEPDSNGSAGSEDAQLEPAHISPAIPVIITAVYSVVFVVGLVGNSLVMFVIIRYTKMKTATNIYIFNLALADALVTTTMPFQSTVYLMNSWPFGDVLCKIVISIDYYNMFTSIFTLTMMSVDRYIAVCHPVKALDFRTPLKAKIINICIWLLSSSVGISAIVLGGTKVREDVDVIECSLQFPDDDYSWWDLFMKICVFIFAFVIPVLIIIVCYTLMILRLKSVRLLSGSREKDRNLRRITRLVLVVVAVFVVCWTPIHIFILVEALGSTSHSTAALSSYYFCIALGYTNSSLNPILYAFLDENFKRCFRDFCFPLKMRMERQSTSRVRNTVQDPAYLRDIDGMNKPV

## O=C(/C=C/c1ccccc1)N[C@@H]1CC[C@@]2(O)[C@H]3Cc4ccc(O)c5c4[C@@]2(CCN3CC2CC2)[C@H]1O5
[1]
  Ki: 0.043 nM
[2]
  Activity: 100%
[3]
  Activity: 21%
[4]
  EC50: 0.12 nM
[5]
  EC50: 1.8 nM
[6]
  Ki: 0.17 nM

## O=C(/C=C/c1ccccc1)N[C@@H]1CC[C@@]2(OC(=O)Cc3ccccc3)[C@H]3Cc4ccc(O)c5c4[C@@]2(CCN3CC2CC2)[C@H]1O5
[1]
  Ki: 0.26 nM
[2]
  Activity: 76%
[3]
  Activity: 41%
[4]
  EC50: 0.49 nM
[5]
  EC50: 1.3 nM
[6]
  Ki: 0.28 nM

## O=C(/C=C/c1cccc([N+](=O)[O-])c1)N[C@@H]1CC[C@@]2(O)[C@H]3Cc4ccc(O)c5c4[C@@]2(CCN3CC2CC2)[C@H]1O5
[1]
  Ki: 0.36 nM
[2]
  Activity: 100%
[3]
  Activity: 20%
[4]
  EC50: 0.12 nM
[5]
  EC50: 0.18 nM
[6]
  Ki: 0.11 nM

## O=C(/C=C/c1ccccc1Cl)N[C@@H]1CC[C@@]2(O)[C@H]3Cc4ccc(O)c5c4[C@@]2(CCN3CC2CC2)[C@H]1O5
[1]
  Ki: 0.27 nM
[2]
  Activity: 97%
[3]
  Activity: 17%
[4]
  EC50: 0.4 nM
[5]
  EC50: 12 nM
[6]
  Ki: 0.079 nM

## O=C(/C=C/c1ccccc1)N[C@@H]1CC[C@@]2(OCc3ccccc3)[C@H]3Cc4ccc(O)c5c4[C@@]2(CCN3CC2CC2)[C@H]1O5
[1]
  Ki: 0.86 nM
[2]
  Activity: 97%
[3]
  Activity: 19%
[4]
  EC50: 0.78 nM
[5]
  EC50: 2 nM
[6]
  Ki: 0.16 nM

## CC(=O)O[C@@]12CC[C@@H](NC(=O)/C=C/c3ccccc3)[C@@H]3Oc4c(O)ccc5c4[C@@]31CCN(CC1CC1)[C@@H]2C5
[1]
  Ki: 0.59 nM
[2]
  Activity: 97%
[3]
  Activity: 19%
[4]
  EC50: 2.4 nM
[5]
  EC50: 1 nM
[6]
  Ki: 0.21 nM

## O=C(/C=C/c1ccccc1)N[C@@H]1CC[C@@]2(OC(=O)c3ccccc3)[C@H]3Cc4ccc(O)c5c4[C@@]2(CCN3CC2CC2)[C@H]1O5
[1]
  Ki: 1.1 nM
[7]
  Ke: 0.41 nM
[2]
  Activity: 26%
[3]
  Activity: inactive
[4]
  EC50: 9.8 nM
[6]
  Ki: 0.42 nM

## C=CCO[C@@]12CC[C@@H](NC(=O)/C=C/c3ccccc3)[C@@H]3Oc4c(O)ccc5c4[C@@]31CCN(CC1CC1)[C@@H]2C5
[1]
  Ki: 0.12 nM
[2]
  Activity: 120%
[3]
  Activity: 39%
[4]
  EC50: 0.079 nM
[5]
  EC50: 0.6 nM
[6]
  Ki: 0.25 nM

## COc1ccccc1/C=C/C(=O)N[C@@H]1CC[C@@]2(O)[C@H]3Cc4ccc(O)c5c4[C@@]2(CCN3CC2CC2)[C@H]1O5
[2]
  Activity: 105%
[3]
  Activity: 21%

## O=C(/C=C/c1ccccc1[N+](=O)[O-])N[C@@H]1CC[C@@]2(O)[C@H]3Cc4ccc(O)c5c4[C@@]2(CCN3CC2CC2)[C@H]1O5
[1]
  Ki: 0.3 nM
[2]
  Activity: 81%
[3]
  Activity: 6.7%
[4]
  EC50: 1.9 nM
[5]
  EC50: 0.69 nM
[6]
  Ki: 0.35 nM
